# KCNQ1 act: potentiators or activators of human KCNQ1 potassium channel | P51787 | CHO-K1 KCNQ1, thallium flux FluxOR fluorescence; hits give high values | B-score at 10 µM | hit rate 0.35% among 310,000;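 active = fluorescence ratio B-score, a plate-corrected score, at least three library SD, with initial intensity B-score within 5 SD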
#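 Assay system: CHO-K1 cells stably expressing KCNQ1; Medium: assay buffer with matched DMSO; Also added: K+/Tl+ depolarizing stimulus; Dosing: single dose; Timing: dye 90 min, compound 20 min, room temperature; Measured by: kinetic FluxOR thallium fluorescence, 10-s 1-Hz baseline, 110-s post-stimulus read; Read-out: peak-minus-minimum fluorescence over initial fluorescence, negative-control normalized, B-scored.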
# KCNQ1 inh: inhibitors of human KCNQ1 potassium channel | P51787 | CHO-K1 KCNQ1, FluxOR thallium flux fluorescence; hits give high values | B-score at 10 µM | hit rate 1.3% among 310,000 | AID 2642;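 active = compounds whose thallium flux B-score, printed positive for inhibition, exceeds three library SD while starting fluorescence stays within three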;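 also: channel opened by potassium depolarization with thallium stimulus after 20 min compound exposure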
# KCNK9 block: inhibitors of human KCNK9 two-pore domain potassium channel. Q9NPC2. HEK293 KCNK9, FluxOR thallium flux fluorescence; hits give low values. B-score at 10 µM. hit rate 1.2% among 310,000;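 active = ratio B-score over 3 SD below the library mean, with starting fluorescence within 5 SD of its mean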;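 also: negative B-score means less thallium flux so channel inhibition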
# Cl transport mod: modulates chloride dependent transport by human KCC2. Q9H2X9. KCC2 cells, thallium flux FluoZin-2 fluorescence. B-score of Tl+ flux slope (higher = more flux/activation; lower = inhibition) at 10 µM. hit rate 2.2% among 190,000;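 active = thallium flux slope and its plate-corrected score both differing from the plate sample mean at a set confidence after two filtering rounds, in either direction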;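 also: slope of fluorescence scaled to starting intensity during 10 to 20 s after thallium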
# KCNK3 inh: human KCNK3 channel inhibition, primary screen; CHO-KCNK3 thallium flux, FluxOR fluorescence; hits give low values; hit rate 0.84% among 340,000; O14649; B-score at 10 µM;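 active = B-score under library mean minus 4 SD, starting fluorescence ratio at most library mean plus 5 SD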;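 also: more negative B-score means stronger inhibition of thallium flux through KCNK3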
# hERG rescue: shields human hERG channel from block by proarrhythmic agents | Q12809 | CHO-hERG, FluxOR thallium flux, dofetilide IC70 present | hit rate 0.51% among 310,000 | activation (rescue from dofetilide block), less the hit threshold, % at 10 µM;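 active = activation above the mean of controls blocked by dofetilide plus 5 SD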;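 also: thallium influx through hERG after potassium depolarization seen as dye fluorescence rise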
# KCNK9 inh conf: confirmation of human KCNK9 potassium channel inhibitors | hit rate 43% among 4,900 | HEK293 KCNK9 cells, FluxOR thallium flux fluorescence | inhibition, % at 10 µM | AID 492992 | shares compounds with KCNK9 block;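 active = thallium signal inhibited by more than 5 SD of the compound-free buffer control wells, on both duplicate plates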;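 also: 0% = assay buffer control wells without compound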
# Kir21 sel: tests whether KCNK9 modulators also affect mouse Kir2.1; AID 492993; hit rate 4% among 4,900; shares compounds with KCNK9 block; Kir2.1 cells, FluxOR thallium flux fluorescence; inhibition, % at 10 µM;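 active = thallium signal drop more than 5 SD beyond the mean of the no-compound control wells, seen in both duplicate plates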;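 also: signal is fluorescence rise after thallium addition divided by baseline fluorescence; plate controls were assay buffer only for no effect and full block by chlorpromazine control for full effect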
# KCNK9 uninduced: second check of KCNK9 modulator effects in non-induced HEK293 cells. FluxOR thallium flux. hit rate 40% among 4,900. shares compounds with KCNK9 block. AID 492997. inhibition, % at 10 µM;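 active = thallium signal drop beyond 5 SD of the untreated control mean, on both duplicate plates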;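 also: plate controls were buffer only IC0 wells for no effect and SID17386958 at its maximal inhibitory level for full effect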
# Active calls of the source: *; i = inactive; nt = no result given. A selection: hits, their analogues and other compounds. The true share with any hit is near 4.1%.
SMILES,KCNQ1 act,KCNQ1 inh,KCNK9 block,Cl transport mod,KCNK3 inh,hERG rescue,KCNK9 inh conf,Kir21 sel,KCNK9 uninduced
COc1ccc(C(=O)OCC(=O)NCCc2ccc(F)cc2)cc1S(=O)(=O)N1CCOCC1,nt,nt,nt,nt,i,nt,nt,nt,nt
CCCOc1ccc2c3c(c(=O)oc2c1OCCC)CCCC3,i,i,-12*,-1,i,-6,74%*,i,31%*
COc1c(C)cc(C(=O)C2CCCN(C(=O)/C=C/c3ccccn3)C2)cc1C (stereo not drawn),i,i,i,nt,i,-16,i,i,i
O=C(CCC1CCCC1)Nc1cccn(Cc2ccccc2Br)c1=O,i,i,i,-1.3,i,-9,i,i,26%*
COCCN(C(=O)c1snc(C(N)=O)c1N)C(C(=O)NC1CCCCC1)c1ccc(N(C)C)cc1 (stereo not drawn),i,i,i,nt,i,-14,nt,nt,nt
O=C(CCc1nnc(CCCCc2ccccc2)o1)N1CCCCC1CCO (stereo not drawn),i,i,i,0.056,i,-8,nt,nt,nt
COc1ccc2[nH]c3c(N4CCN(Cc5ccc6c(c5)OCO6)CC4)ncnc3c2c1,i,i,i,-1.2,i,-24,nt,nt,nt
CCOC(=O)[C@H]1[C@H]2COc3ccc(Br)cc3[C@@H]2N2C(=O)N(c3ccccc3)C(=O)[C@@]12C,nt,nt,nt,nt,i,nt,nt,nt,nt
COc1cc(/C=C2\C(=O)N(c3ccc(NC(C)=O)cc3)N=C2c2ccccc2)ccc1O,i,i,i,-1.9,i,-17,nt,nt,nt
O=c1oc(-c2ccccc2)nc2c1C1(CCCCC1)Cc1ccccc1-2,i,i,i,-0.52,i,-8,nt,nt,nt
O=C(O)c1cccc(Oc2ccc(C(=O)O)c([N+](=O)[O-])c2)c1,nt,nt,nt,nt,i,nt,nt,nt,nt
NS(=O)(=O)c1ccc(NC(=O)COC(=O)C2CC2)cc1,nt,nt,nt,nt,i,nt,nt,nt,nt
Cc1ccccc1N1CCN(C2CCCN(C(=O)c3ccnn3C)C2)CC1 (stereo not drawn),i,i,i,nt,i,-10,nt,nt,nt
CC(NC(=O)CCCCCN1C(=O)c2ccccc2C1=O)c1ccc2c(c1)CCCC2 (stereo not drawn),i,i,i,nt,i,-4,i,i,i
O=C(Nc1ccc2c(c1)OCCO2)c1ccccc1F,i,i,i,nt,i,-14,nt,nt,nt
CC/C(C)=N\Nc1nc(-c2cc3cc(OC)ccc3oc2=O)cs1,i,i,i,0.59,i,-9,i,i,i
O=C(Nc1ccc(O)cc1)c1ccccc1OCc1ccccc1,i,i,i,nt,i,-2,nt,nt,nt
COc1ccc(/C=N/NC(=O)c2csc(-n3nc(C)cc3C(F)(F)F)n2)cc1,i,i,-10*,0.28,i,-12,i,i,26%*
Cc1ccc2sc(NNC(=O)c3cc(=O)c4ccccc4o3)nc2c1C,i,i,i,-3.3*,i,-21,i,i,i
COCCN(C(=O)CNC(=O)c1cccs1)C(C(=O)NC1CCCC1)c1cccs1 (stereo not drawn),i,i,i,-0.052,i,-6,nt,nt,nt
COc1cccc(NC(=O)N(CCCN2CCOCC2)C(C)c2cc3cccc(OC)c3o2)c1 (stereo not drawn),i,i,-8.3*,0.21,i,-2,40%*,i,31%*
Cc1cc(C(=O)NC2CC(C)(C)Cc3c2cnn3-c2ccccc2)n(C)n1 (stereo not drawn),i,i,i,nt,i,-10,nt,nt,nt
COc1ccc(C(=O)N2CCN(c3ccc(C(C)=O)cc3)CC2)cc1S(=O)(=O)N1CCCC1,nt,nt,nt,nt,i,nt,nt,nt,nt
Cc1ccc(CSCC(=O)N/N=C/c2cccc(OC3CSC3)c2)cc1,i,i,i,1.2,i,-9,i,i,i
CSc1nc2ccc3nc(NC(=O)c4ccc(C)cc4)sc3c2s1,i,i,i,1.2,i,-6,nt,nt,nt
SMILES,KCNQ1 act,KCNQ1 inh,KCNK9 block,Cl transport mod,KCNK3 inh,hERG rescue,KCNK9 inh conf,Kir21 sel,KCNK9 uninduced
CCCn1c2ccccc2c2cnn(CC(=O)N3CCN(C4CCCCC4)CC3)c(=O)c21,i,i,i,nt,i,-5,nt,nt,nt
Cc1ccc2nc(/C(C#N)=C\c3ccc([N+](=O)[O-])o3)[nH]c2c1,i,i,i,-0.62,i,-5,nt,nt,nt
CCOC(=O)C1(CCOc2ccccc2)CCN(Cc2ccc(F)c(OC)c2)CC1,i,i,i,nt,i,-5,i,i,i
Cc1ccc(C)n1-c1nn(S(=O)(=O)c2cccc(C(F)(F)F)c2)c2cccc(F)c12,i,i,-14*,-0.91,i,0,60%*,i,30%*
COc1ccccc1NC(=O)COC(=O)Cn1cnc2c1c(=O)n(C)c(=O)n2C,nt,nt,nt,nt,i,nt,nt,nt,nt
CC(C)Cc1nnc(NC(=O)C2CCN(C(=O)c3ccc(F)cc3)CC2)s1,i,i,i,nt,i,-8,nt,nt,nt
COc1ccc(C)cc1S(=O)(=O)N(CC(=O)NCc1ccc(Cl)cc1)Cc1ccccc1,i,i,-10*,nt,i,-11,i,i,40%*
Cc1nn(-c2ccccc2)c(N2CCCC2)c1/C=N/NC(=S)Nc1ccccc1C(F)(F)F,i,i,-9.1*,0.35,i,-3,44%*,i,i
COC(=O)C1CN(C(=O)COc2ccc(Cl)c(C)c2)c2ccccc2O1 (stereo not drawn),i,i,i,nt,i,-5,nt,nt,nt
O=C1C2=C(Nc3ccccc3SC2c2ccco2)c2ccccc21 (stereo not drawn),i,13*,-18*,-2.2,i,-9,65%*,i,30%*
COc1ccc(NC2CCCN(C(=O)c3ccc4[nH]c(C)c(C)c4c3)C2)cc1 (stereo not drawn),i,i,-12*,nt,i,-5,i,i,i
O=C1c2cccc(OCc3ccc(F)cc3)c2CCN1Cc1ccccc1,i,i,-11*,-1.8,i,-8,70%*,i,48%*
CCOc1cc(C(=O)Nc2cc(C(=O)OC)ccc2C)ccc1OCC(=O)N1CCOCC1,nt,nt,nt,nt,i,nt,nt,nt,nt
Cc1ccc(SCc2c(-c3ccccc3)nn(C)c2Cl)cc1,i,6*,-8.5*,-0.79,i,-5,42%*,34%*,47%*
CC1CCCCN1CCCn1c(=S)[nH]c2ccccc2c1=O (stereo not drawn),i,i,i,nt,i,-11,nt,nt,nt

# Screening data deposited in PubChem BioAssay by several laboratories.
